{"source": "paper PMC5436510", "about": "(Theranostics, 2017)", "key": {"U87MG-tumor-bearing mice": {"system": "U87MG-tumor-bearing mice", "assay": "In vivo antitumor study of peptide-Dox conjugates", "set-up": "species or system nude mice", "in_short": "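Female nude mice aged 6–7 weeks were inoculated s.c. in the axillary fossa with 1×10^7 U87MG cells. On day 7 they were split into five groups of 10. Saline, free Dox or peptide-Dox conjugates were given i.v. via the tail vein every other day for 7 doses, each equal to 5 mg/kg Dox. Body weight and caliper tumor volume, V = π/6·length·width², were recorded, along with survival.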"}, "αvβ3 integrin": {"biological_target": "αvβ3 integrin (Homo sapiens, UniProt P05106+P06756)", "sequence (P06756 31-889)": "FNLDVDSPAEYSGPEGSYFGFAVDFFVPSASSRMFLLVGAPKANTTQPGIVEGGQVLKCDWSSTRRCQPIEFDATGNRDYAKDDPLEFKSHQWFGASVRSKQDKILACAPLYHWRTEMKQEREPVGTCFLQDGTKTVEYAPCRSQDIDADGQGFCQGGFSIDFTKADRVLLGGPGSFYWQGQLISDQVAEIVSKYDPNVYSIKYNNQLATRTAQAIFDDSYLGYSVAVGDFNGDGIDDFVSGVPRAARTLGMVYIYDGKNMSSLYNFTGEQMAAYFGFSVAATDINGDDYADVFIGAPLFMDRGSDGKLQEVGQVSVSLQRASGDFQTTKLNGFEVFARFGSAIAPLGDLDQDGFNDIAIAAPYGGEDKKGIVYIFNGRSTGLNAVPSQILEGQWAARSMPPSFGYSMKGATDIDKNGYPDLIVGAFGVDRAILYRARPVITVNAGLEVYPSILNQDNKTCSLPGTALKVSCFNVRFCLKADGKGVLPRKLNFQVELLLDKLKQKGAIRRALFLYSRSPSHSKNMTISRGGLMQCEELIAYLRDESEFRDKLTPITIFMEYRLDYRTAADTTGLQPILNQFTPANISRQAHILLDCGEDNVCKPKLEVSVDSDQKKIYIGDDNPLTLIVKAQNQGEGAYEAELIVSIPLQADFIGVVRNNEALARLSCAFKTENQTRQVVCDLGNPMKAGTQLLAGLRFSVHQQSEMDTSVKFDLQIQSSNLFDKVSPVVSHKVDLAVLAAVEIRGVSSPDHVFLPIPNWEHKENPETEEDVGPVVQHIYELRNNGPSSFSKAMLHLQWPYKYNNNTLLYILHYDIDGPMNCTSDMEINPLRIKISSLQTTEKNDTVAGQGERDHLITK", "sequence (P06756 891-1048)": "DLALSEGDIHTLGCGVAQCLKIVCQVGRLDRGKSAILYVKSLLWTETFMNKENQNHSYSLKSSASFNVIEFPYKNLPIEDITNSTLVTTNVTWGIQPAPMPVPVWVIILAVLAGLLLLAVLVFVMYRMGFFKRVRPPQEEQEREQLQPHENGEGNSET", "sequence (P05106 27-788)": "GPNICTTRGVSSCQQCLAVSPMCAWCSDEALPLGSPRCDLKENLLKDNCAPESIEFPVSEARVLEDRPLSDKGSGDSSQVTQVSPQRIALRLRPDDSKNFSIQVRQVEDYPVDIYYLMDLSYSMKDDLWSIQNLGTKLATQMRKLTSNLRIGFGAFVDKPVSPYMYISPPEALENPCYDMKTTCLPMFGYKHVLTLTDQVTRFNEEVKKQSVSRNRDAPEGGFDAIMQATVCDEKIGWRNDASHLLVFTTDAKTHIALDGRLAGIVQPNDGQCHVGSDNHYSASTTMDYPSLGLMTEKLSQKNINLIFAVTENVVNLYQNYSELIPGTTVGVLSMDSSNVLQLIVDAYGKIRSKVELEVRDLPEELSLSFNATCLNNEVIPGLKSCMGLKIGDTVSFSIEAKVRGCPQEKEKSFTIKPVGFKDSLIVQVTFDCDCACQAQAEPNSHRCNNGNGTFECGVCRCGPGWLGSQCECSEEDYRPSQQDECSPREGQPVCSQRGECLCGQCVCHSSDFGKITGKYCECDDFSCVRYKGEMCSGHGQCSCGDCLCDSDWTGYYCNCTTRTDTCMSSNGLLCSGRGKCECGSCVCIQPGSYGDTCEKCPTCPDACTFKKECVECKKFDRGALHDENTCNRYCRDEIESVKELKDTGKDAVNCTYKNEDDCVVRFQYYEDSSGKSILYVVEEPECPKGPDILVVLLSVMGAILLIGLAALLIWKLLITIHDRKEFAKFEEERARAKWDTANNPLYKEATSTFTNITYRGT", "assay": "MicroScale Thermophoresis", "assay_type": "binding"}, "U87MG cells": {"biological_target": "U87MG cells (Homo sapiens, UniProt P05106+P06756)", "sequence (P06756 31-1048)": "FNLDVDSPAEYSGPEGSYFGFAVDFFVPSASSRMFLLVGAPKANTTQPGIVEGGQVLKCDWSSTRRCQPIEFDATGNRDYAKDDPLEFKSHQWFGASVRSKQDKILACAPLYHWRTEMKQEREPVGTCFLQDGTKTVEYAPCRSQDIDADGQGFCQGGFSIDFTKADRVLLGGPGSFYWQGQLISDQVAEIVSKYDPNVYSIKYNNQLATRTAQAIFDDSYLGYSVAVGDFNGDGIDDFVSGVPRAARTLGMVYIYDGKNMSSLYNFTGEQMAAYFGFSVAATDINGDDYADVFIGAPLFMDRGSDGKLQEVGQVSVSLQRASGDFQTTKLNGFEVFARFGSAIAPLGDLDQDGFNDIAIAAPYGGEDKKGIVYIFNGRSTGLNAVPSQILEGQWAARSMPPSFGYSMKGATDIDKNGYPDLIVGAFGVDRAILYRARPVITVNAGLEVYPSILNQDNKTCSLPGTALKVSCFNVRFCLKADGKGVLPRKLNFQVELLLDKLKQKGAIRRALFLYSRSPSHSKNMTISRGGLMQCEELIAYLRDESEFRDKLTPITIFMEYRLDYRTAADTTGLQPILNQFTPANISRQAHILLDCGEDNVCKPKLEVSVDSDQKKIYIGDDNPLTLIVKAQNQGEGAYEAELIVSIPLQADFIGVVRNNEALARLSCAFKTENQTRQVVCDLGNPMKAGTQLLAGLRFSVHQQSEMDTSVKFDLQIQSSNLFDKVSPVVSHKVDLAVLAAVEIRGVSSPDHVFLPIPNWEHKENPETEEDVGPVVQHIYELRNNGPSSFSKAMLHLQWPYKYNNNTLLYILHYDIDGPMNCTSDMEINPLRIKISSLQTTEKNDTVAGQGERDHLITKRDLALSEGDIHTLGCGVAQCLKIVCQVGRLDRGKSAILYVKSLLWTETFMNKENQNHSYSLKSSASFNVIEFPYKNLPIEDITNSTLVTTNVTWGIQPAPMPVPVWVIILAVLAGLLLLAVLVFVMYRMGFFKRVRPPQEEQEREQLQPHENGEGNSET", "sequence (P05106 27-788)": "as the sequence (P05106 27-788) above", "assay": "Confocal cellular uptake of peptide-RhB conjugates", "assay_type": "cell-based", "settings": "confocal imaging, incubation up to 4 h", "in_short": "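Cells were seeded on confocal dishes at 3×10^5 per well and left 24 h to attach. Cells were washed three times with PBS (pH 7.4), imaged by laser confocal microscopy, and uptake at 2 h was quantified as mean fluorescence intensity.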"}, "[1]": {"system": "U87MG, MDA-MB-231, HepG2 and L02 cells", "assay": "Transwell cell migration assay", "assay_type": "cell-based, Human", "settings": "peptides 40μM for 24 h, transwell 12 hours", "in_short": "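Cells at 60–70% confluence in 6-well plates were exposed to peptides (40 μM) for 24 h. They were then detached and 5×10^5 cells placed in transwell upper chambers, in triplicate, over DMEM + 10% FBS. After 12 h, unmigrated cells were swabbed off. Membranes were fixed in methanol and stained with 0.1% crystal violet, 30 min each. The dye was eluted with 33% acetic acid and read at OD570. % migration = treated/control OD570 × 100.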"}, "[2]": {"system": "p-FAK, p-PI3K, p-Ras in U87MG cells", "assay": "Western blot of αvβ3 downstream signalling", "assay_type": "cell-based, Human", "settings": "64μg /mL for 48 h"}}, "note": "Square brackets hold non-standard residues; d marks the D form. Peptide text beside a SMILES is read from it.", "data": [{"smiles": "COc1cccc2c1C(=O)c1c(O)c3c(c(O)c1C2=O)C[C@@](O)(C(=O)CO)C[C@@H]3O[C@H]1C[C@H](N)[C@H](O)[C@H](C)O1", "note": "[Dox, doxorubicin]", "values": [{"measurement": "survival rate (in words)", "setting": "U87MG-tumor-bearing mice; 15-day treatment", "result": "lowest survival rate"}, {"measurement": "body weight", "setting": "U87MG-tumor-bearing mice; 15-day treatment, dose 5mg/kg of Dox", "result": "continual decrease in body weight"}, {"measurement": "histopathology (H&E) toxicity in organs", "setting": "U87MG-tumor-bearing mice; after the 15-day treatment", "result": "obvious cardiotoxicity and hepatotoxicity"}]}, {"smiles": "N=C(N)NCCC[C@H](N)C(=O)N[C@@H](Cc1c[nH]c2ccccc12)C(=O)N[C@H](CCCNC(=N)N)C(=O)O", "note": "[RWr] (H-Arg-Trp-[dR]-OH)", "values": [{"measurement": "Kd", "setting": "αvβ3 integrin", "result": "33.6 ± 4.56", "unit": "nM"}]}, {"smiles": "CCN(CC)c1ccc2c(-c3ccccc3C(=O)O)c3ccc(=[N+](CC)CC)cc-3oc2c1", "note": "[RhB, Rhodamine B]", "values": [{"measurement": "cellular uptake (RhB fluorescence)", "setting": "U87MG cells", "result": "no fluorescence was observed"}]}, {"smiles": "CSCC[C@H](NC(=O)[C@H](CC(N)=O)NC(=O)[C@@H](CCCNC(=N)N)NC(=O)[C@H](Cc1c[nH]c2ccccc12)NC(=O)[C@@H](N)CCCNC(=N)N)C(=O)O", "note": "[RWrNM] (H-RW[dR]NM-OH)", "values": [{"measurement": "Kd", "setting": "αvβ3 integrin", "result": "8.61 ± 1.35", "unit": "nM"}]}, {"smiles": "N=C(N)NCCC[C@@H]1NC(=O)[C@H](CCCCN)NC(=O)[C@@H](Cc2ccc(O)cc2)NC(=O)[C@H](CC(=O)O)NC(=O)CNC1=O", "note": "[c(RGDyK)]", "values": [{"measurement": "cell migration compared with the controls", "setting": "[1]", "result": "obvious decrease in cell migration"}, {"measurement": "levels of phosphorylated signalling proteins", "setting": "[2]", "result": "decreased the levels of p-FAK, p-PI3K, and p-Ras proteins"}]}, {"smiles": "CC(=O)O[C@H]1C(=O)[C@@]2(C)[C@H]([C@H](OC(=O)c3ccccc3)[C@]3(O)C[C@H](OC(=O)[C@H](O)[C@@H](NC(=O)c4ccccc4)c4ccccc4)C(C)=C1C3(C)C)[C@]1(OC(C)=O)CO[C@@H]1C[C@@H]2O", "note": "[PTX]", "values": [{"measurement": "cell migration compared with the controls", "setting": "[1]", "result": "strong inhibition on cell migration"}]}, {"smiles": "CCN(CC)CCNC(=O)c1c(C)[nH]c(/C=C2\\C(=O)Nc3ccc(F)cc32)c1C", "note": "[Sunitinib]", "values": [{"measurement": "cell migration compared with the controls", "setting": "[1]", "result": "strong inhibition on cell migration"}]}]}
